Laboratory results as given in publication PMC6374747 (Biochemistry, 2018).
Ends that are not written are not given here.

Assays:
[1] = ThT fluorescence aggregation assay; format: physicochemical; details: for Concentration at which amyloid-like aggregation was observed (ThT): pH 5.0, 20 mM NaOAc, 1–200 μM tested
How it was run: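 Peptide (199 μL; 200–1 μM at pH 5.0 in 20 mM NaOAc, or 200 μM in buffers of pH 3.0–7.0) was mixed with 1 μL ThT. Fluorescence was read at 37 °C (ex 444 nm, em 485 nm, 10 nm bandwidth) every 10 min for at least 15 h with gentle agitation. Signal was normalised to buffer plus ThT. Runs were done at least three times, each in triplicate; end point at 15 h.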

[2] = system: marmoset EBV-BLCs and co-culture with lymphocytes; test: FACS-based immunotoxicity assay; format: cell-based, Callithrix jacchus; details: CellTrace-stained EBV-BLCs, 24 h, 30, 10, 3, 1 μg/mL tested
How it was run: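 EBV-BLCs were prestained with CellTrace for 20 min at RT and plated at 1 × 10^3 cells/well. Peptide (30, 10, 3, 1 μg/mL; medium as negative control) was added for 1 h at 37 °C, 5% CO2, in medium with 10% FCS. Freshly thawed axillary lymph node mononuclear cells from an EAE marmoset were then added at 1 × 10^5 cells/well for 24 h. Cells were stained with a live/dead marker and AnnexinV-APC, then fixed in 1% PFA/AnnexinV binding buffer. CellTrace+ and CellTrace– gates were each gated for AnnexinV and live/dead. Non-co-cultured lymphocytes served as control.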

Human EBV-infected BLCs = test: Immunofluorescence microscopy of bioorthogonal peptides; format: cell-based; details: for Intracellular aggregation in EBV-infected BLCs (within LC3 positive vesicles): 6.2 and 25 μM (also 3.1, 12.5 μM), 48 h, serum-free, CuAAC Alexa647-azide; for Aggregates in the absence of cells (CuAAC with Alexa647-azide): serum-free medium, no cells
How it was run: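 Human BSM EBV-lymphoblastoid cells (1.5 × 10^6/well) were incubated with peptide (6.25 or 25 μM; medium as control) in serum-free R0 medium at 37 °C. Cytospins (5 × 10^4 cells, 28g, 3 min) were air-dried, stored at −80 °C, and PFA-fixed. Staining: anti-LC3 1:20 overnight at 4 °C, then anti-mouse FITC 1:400. Peptide was detected by CuAAC (0.064 mM CuSO4, 0.038 mM ascorbate, 0.25 mM THPTA, AF647-azide 1:160, 100 mM Tris pH 8.0, 1 h, RT, dark). DAPI mounting; fluorescence microscopy.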

[3] = Seeded nucleation ThT aggregation assay; format: physicochemical; details: 40 μM peptide, 200 μL, pH 5.0; seeds of 5 or 7, 3–300 ng
How it was run: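 Seeds were prepared by centrifuging aggregated peptide (20000g, 30 min) and homogenising the pellet in 20 mM NaOAc to an estimated 0.1 mg/mL. ThT fluorescence was followed at 37 °C (ex 444 nm, em 485 nm) in kinetic mode.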

Q: With “MOG31-55(NArg3) (NATGMEVGWYRPPFSRVVHLYRNGK; UniProt Q16653 60-84, looked up, fragment) [Peptide 9]” as the substance, how does the “Aggregation of elongated MOG31–55 peptides (ThT)” value ([1]; pH 5.0, 37 °C, 1–200 μM) read?
A: Neither 9 nor 10 aggregated

Q: What does the source list for MOG31-55(Pg_Cit41&46) [Peptide 11]?
A: Concentration giving increased level of apoptosis (Annexin V) [2]: > 1 µg/mL; Intracellular aggregation in EBV-infected BLCs (within LC3 positive vesicles) (Human EBV-infected BLCs): small spheres; Aggregates in the absence of cells (CuAAC with Alexa647-azide) (Human EBV-infected BLCs): large aggregates

Q: For MOG31-55(Pg_Cit46&Cit52) [Peptide 12], which “Concentration giving increased level of apoptosis (Annexin V)” value [2] is on record?
A: > 1 µg/mL

Q: What about the “Intracellular aggregation in EBV-infected BLCs (within LC3 positive vesicles)” value (Human EBV-infected BLCs) of the same substance?
A: large agglomerates

Q: And the “Aggregates in the absence of cells (CuAAC with Alexa647-azide)” value (Human EBV-infected BLCs)?
A: large aggregates

Q: Which results are given for “MOG35-55(Arg3) (MEVGWYRPPFSRVVHLYRNGK-NH2; not fully specified; UniProt Q16653 64-84, looked up, fragment) [Peptide 1]”?
A: Aggregation at any pH or any concentration tested (ThT) ([1]; pH 3.0–7.0 at 200 μM, 1–200 μM at pH 5.0, 37 °C): did not show any aggregation; Aggregation kinetics on seeding (ThT) [3]: no aggregation was observed

Q: For MOG35-55(Cit3) [Peptide 8], which “Aggregation at pH 6 compared to pH 5 (ThT)” value ([1]; 200 μM, 37 °C) is on record?
A: ~3 fold

Q: And the “Aggregation at pH 7 compared to pH 5 (ThT)” value ([1]; 200 μM, 37 °C)?
A: ~4 fold

Q: What about the “Concentration at which amyloid-like aggregation was observed (ThT)” value ([1]; 37 °C) of the same substance?
A: > 4 µM

Q: What about the “Aggregation at a final concentration of 1 μM (ThT)” value ([1]; pH 5.0, 37 °C) of the same substance?
A: but not at a final concentration of 1 μM

Q: For MOG35-55(Cit41&Cit52) [Peptide 6], which “Concentration at which amyloid-like aggregation was observed (ThT)” value ([1]; 37 °C) is on record?
A: aggregation at all concentrations tested

Q: With MOG35-55(Cit41) [Peptide 2] as the substance, how does the “Concentration at which amyloid-like aggregation was observed (ThT)” value ([1]; 37 °C) read?
A: > 4 µM

Q: Which results are given for MOG35-55(Cit46) [Peptide 3]?
A: Concentration at which amyloid-like aggregation was observed (ThT) ([1]; 37 °C): > 4 µM; Aggregation at a final concentration of 1 μM (ThT) ([1]; pH 5.0, 37 °C): but not at a final concentration of 1 μM
